Test results reported in ChEMBL document CHEMBL4024784, “Structure-Based Design, Synthesis, and In Vivo Antinociceptive Effects of Selective A1 Adenosine Receptor Agonists” (J Med Chem, 2018).
Active and inactive are the calls of the source. The rule behind the calls is not given here.

Legend:
Adenosine receptor A2b = molecular target: T1, Adenosine receptor A2b (Homo sapiens, UniProt P29275); test: Agonist activity at recombinant human adenosine A2B receptor expressed in CHO cell membranes assessed as stimulation of adenylyl cyclase activity in presence of […]; type: functional, cell-based
T1 sequence (P29275 whole entry): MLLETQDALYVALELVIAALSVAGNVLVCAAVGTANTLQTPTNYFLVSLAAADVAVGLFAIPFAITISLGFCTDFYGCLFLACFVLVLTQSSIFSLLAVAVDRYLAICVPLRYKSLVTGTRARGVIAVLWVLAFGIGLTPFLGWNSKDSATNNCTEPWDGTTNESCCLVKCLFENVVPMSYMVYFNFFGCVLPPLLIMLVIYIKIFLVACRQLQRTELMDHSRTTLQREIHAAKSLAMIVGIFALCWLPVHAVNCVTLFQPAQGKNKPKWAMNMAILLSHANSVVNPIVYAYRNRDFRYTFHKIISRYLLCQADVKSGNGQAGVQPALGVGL
Method in brief: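 A2B potency from stimulation of adenylyl cyclase in crude CHO membranes (single high-speed centrifugation, resuspended in 50 mM Tris/HCl pH 7.4, used immediately); EC50 derived. Where only partial agonism was seen, efficacy was compared to 100 µM NECA as full agonist. Geometric means, 95% CI, duplicates, n ≥ 3.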

Adenosine receptor A3 [1] = molecular target: T2, Adenosine receptor A3 (Homo sapiens, UniProt P0DMS8); test: Displacement of [3H]HEMADO from recombinant human adenosine A3 receptor expressed in CHO cell membranes after 3 hrs
T2 sequence (P0DMS8 whole entry): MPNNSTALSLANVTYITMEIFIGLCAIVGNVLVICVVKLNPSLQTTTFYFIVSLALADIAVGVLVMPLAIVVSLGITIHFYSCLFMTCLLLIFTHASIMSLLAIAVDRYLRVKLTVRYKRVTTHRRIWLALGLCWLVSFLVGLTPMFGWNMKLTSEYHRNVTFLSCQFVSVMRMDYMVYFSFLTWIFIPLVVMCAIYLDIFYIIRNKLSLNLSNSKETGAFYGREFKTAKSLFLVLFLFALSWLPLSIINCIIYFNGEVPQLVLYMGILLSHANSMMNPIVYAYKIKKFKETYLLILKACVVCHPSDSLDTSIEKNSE
Method in brief: (§1)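 Competition binding on CHO membranes stably expressing the human subtype (two-step 1,000 x g then 100,000 x g centrifugation, stored -80°C). Radioligands: 1 nM [3H]CCPA (A1), 10 nM [3H]NECA (A2A), 1 nM [3H]HEMADO (A3). Nonspecific binding: 1 mM theophylline (A1) or 100 µM R-PIA (A2A, A3). Ki from competition curves; geometric means with 95% CI, duplicates, n ≥ 3.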

Adenosine receptor A2a = Adenosine receptor A2a (Homo sapiens, UniProt P29274); test: Displacement of [3H]NECA from recombinant human adenosine A2A receptor expressed in CHO cell membranes after 3 hrs; method in brief: as §1
Adenosine receptor A1 [2] = molecular target: T3, Adenosine receptor A1 (Homo sapiens, UniProt P30542); test: Displacement of [3H]CCPA from recombinant human adenosine A1 receptor expressed in CHO cell membranes after 3 hrs; method in brief: as §1
T3 sequence (P30542 whole entry): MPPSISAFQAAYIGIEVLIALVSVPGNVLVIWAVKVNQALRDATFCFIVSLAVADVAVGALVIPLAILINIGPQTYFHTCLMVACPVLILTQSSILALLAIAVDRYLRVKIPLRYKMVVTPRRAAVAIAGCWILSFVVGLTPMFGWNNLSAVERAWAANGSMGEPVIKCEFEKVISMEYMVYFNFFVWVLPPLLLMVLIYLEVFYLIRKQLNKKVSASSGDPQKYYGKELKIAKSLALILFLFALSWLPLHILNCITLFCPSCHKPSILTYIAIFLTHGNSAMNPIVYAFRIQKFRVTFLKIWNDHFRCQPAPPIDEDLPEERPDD

Homo sapiens = species: Homo sapiens; test: Selectivity ratio of Ki for recombinant human adenosine A2A receptor to Ki for recombinant human adenosine A1 receptor
Method in brief: (§2)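 Ratios computed from Ki values obtained by competition binding in human receptor-transfected CHO membranes: [3H]CCPA 1 nM (A1), [3H]NECA 10 nM (A2A), [3H]HEMADO 1 nM (A3).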

[3] = molecular target: Adenosine receptors; A1 & A3 (Homo sapiens) (UniProt P30542+P0DMS8); test: Selectivity ratio of Ki for recombinant human adenosine A3 receptor to Ki for recombinant human adenosine A1 receptor; method in brief: as §2
Adenosine receptor A1 [4] = molecular target: T3, Adenosine receptor A1; test: Agonist activity at recombinant human adenosine A1 receptor expressed in CHO cell membranes assessed as inhibition of forskolin-stimulated adenylyl cyclase activity in presence of […]
[5] = molecular target: T4, Adenosine receptor A1 (Homo sapiens) (UniProt P30542); test: Agonist activity at recombinant human adenosine A1 receptor expressed in CHO cell membranes assessed as inhibition of forskolin-stimulated adenylyl cyclase activity in presence of […] relative to CCPA
T4 sequence (whole entry): T3 sequence (P30542 whole entry)

Adenosine receptor A3 [6] = molecular target: T2, Adenosine receptor A3; test: Antagonist activity at recombinant human adenosine A3 receptor expressed in CHO cell membranes assessed as inhibition of forskolin-stimulated adenylyl cyclase in presence of […]; type: functional, cell-based
Method in brief: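 hA3-CHO membranes (one high-speed spin, 50 mM Tris/HCl pH 7.4, used fresh) tested for reversal of NECA-induced inhibition of forskolin-stimulated adenylyl cyclase. NECA served as reference agonist. Points in duplicate, at least 3 independent experiments.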

Mus musculus [7] = test: Antinociceptive activity in ip dosed C57BL/6 mouse assessed as reduction in prolonged phase of tonic pain administered 10 mins prior to formalin challenge measured after 60 mins; type: functional, organism-based
Method in brief: (§3)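 Adult male C57BL/6 mice (25-30 g), acclimatized 30 min in test chamber. Compound or vehicle (10% DMSO in 0.9% NaCl) given i.p. 10 min before 30 µL 1.25% formalin s.c. into dorsal hind paw; DPCPX 1 mg/kg i.p. where co-given. Blinded observers recorded paw lifting/licking time every 5 min for 60 min; early phase 0-7 min, late phase 15-60 min. 8-10 mice/group, mean ± SEM.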

Mus musculus [8] = test: Antinociceptive activity in C57BL/6 mouse assessed as reduction in early phase of tonic pain at 4 mg/kg, ip administered 10 mins prior to formalin challenge measured after 7 mins in presence of A1AR antagonist DPCPX; type: functional, organism-based; method in brief: as §3
Mus musculus [9] = test: Antinociceptive activity in C57BL/6 mouse assessed as reduction in prolonged phase of tonic pain at 4 mg/kg, ip administered 10 mins prior to formalin challenge measured after 60 mins in presence of A1AR antagonist DPCPX; type: functional, organism-based; method in brief: as §3
Mus musculus [10] = test: Antinociceptive activity in C57BL/6 mouse assessed as reduction in early phase of tonic pain at 2 mg/kg, ip administered 10 mins prior to formalin challenge measured after 7 mins; type: functional, organism-based; method in brief: as §3
Mus musculus [11] = test: Antinociceptive activity in C57BL/6 mouse assessed as reduction in early phase of tonic pain at 4 mg/kg, ip administered 10 mins prior to formalin challenge measured after 7 mins; type: functional, organism-based; method in brief: as §3
Mus musculus [12] = test: Antinociceptive activity in C57BL/6 mouse assessed as reduction in prolonged phase of tonic pain at 4 mg/kg, ip administered 10 mins prior to formalin challenge measured after 60 mins; type: functional, organism-based; method in brief: as §3
Mus musculus [13] = test: Antinociceptive activity in C57BL/6 mouse assessed as reduction in prolonged phase of tonic pain at 2 mg/kg, ip administered 10 mins prior to formalin challenge measured after 60 mins in presence of A1AR antagonist DPCPX; type: functional, organism-based; method in brief: as §3

Chain of Adenosine receptor A2a (P29274 whole entry): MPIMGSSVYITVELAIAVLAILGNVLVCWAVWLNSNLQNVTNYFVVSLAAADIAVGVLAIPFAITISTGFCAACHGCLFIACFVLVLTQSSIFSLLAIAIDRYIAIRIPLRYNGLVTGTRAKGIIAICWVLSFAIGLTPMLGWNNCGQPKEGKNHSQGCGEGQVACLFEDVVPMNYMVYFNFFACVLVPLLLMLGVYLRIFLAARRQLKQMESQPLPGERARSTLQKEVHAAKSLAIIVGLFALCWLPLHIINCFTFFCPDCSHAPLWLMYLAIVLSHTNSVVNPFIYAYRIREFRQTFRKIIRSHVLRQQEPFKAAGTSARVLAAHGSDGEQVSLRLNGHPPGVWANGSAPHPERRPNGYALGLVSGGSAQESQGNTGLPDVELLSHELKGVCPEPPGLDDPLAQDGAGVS

Structure (SMILES): Cc1cc(C)n(C[C@H]2O[C@@H](n3cnc4c(N[C@@H]5CCOC5)nc(Cl)nc43)[C@H](O)[C@@H]2O)n1
- EC50 (Adenosine receptor A2b): > 60000 nM
- Ki (Adenosine receptor A3 [1]): 996 nM
- Ki (Adenosine receptor A2a): 11900 nM
- Ki (Adenosine receptor A1 [2]): 438 nM
- Ratio Ki (Homo sapiens): 27
- Ratio Ki [3]: 2.3

Structure (SMILES): Cc1cc(C)n(C[C@H]2O[C@@H](n3cnc4c(NC5CCCC5)nc(Cl)nc43)[C@H](O)[C@@H]2O)n1
- EC50 (Adenosine receptor A1 [4]): 541 nM
- EC50 (Adenosine receptor A2b): > 30000 nM
- Ki (Adenosine receptor A3 [1]): 343 nM
- Efficacy [5]: > 90%
- Ki (Adenosine receptor A2a): 10200 nM
- Ki (Adenosine receptor A1 [2]): 18.6 nM
- IC50 (Adenosine receptor A3 [6]): 1910 nM
- Ratio Ki (Homo sapiens): 548
- Ratio Ki [3]: 18

Structure (SMILES): O[C@@H]1[C@H](O)[C@@H](CCl)O[C@H]1n1cnc2c(Nc3ccc(Cl)cc3F)ncnc21
- EC50 (Adenosine receptor A1 [4]): 56 nM
- EC50 (Adenosine receptor A2b): 3740 nM
- Ki (Adenosine receptor A3 [1]): 136 nM
- Efficacy [5]: > 90%
- Ki (Adenosine receptor A2a): 1360 nM
- Ki (Adenosine receptor A1 [2]): 1.87 nM
- IC50 (Adenosine receptor A3 [6]): 4140 nM
- Ratio Ki (Homo sapiens): 727
- Ratio Ki [3]: 73

Structure (SMILES): O[C@@H]1[C@H](O)[C@@H](CCl)O[C@H]1n1cnc2c(Nc3ccc(Cl)cc3F)nc(Cl)nc21
- EC50 (Adenosine receptor A2b): > 60000 nM
- Ki (Adenosine receptor A3 [1]): 232 nM
- Ki (Adenosine receptor A2a): 1960 nM
- Ki (Adenosine receptor A1 [2]): 11.2 nM
- Ratio Ki (Homo sapiens): 175
- Ratio Ki [3]: 21

Structure (SMILES): Cc1cc(C)n(C[C@H]2O[C@@H](n3cnc4c(NC5CC6CCC5C6)nc(Cl)nc43)[C@H](O)[C@@H]2O)n1 (mixture of isomers)
- EC50 (Adenosine receptor A1 [4]): 134 nM
- EC50 (Adenosine receptor A2b): > 30000 nM
- Ki (Adenosine receptor A3 [1]): 1450 nM
- Efficacy [5]: > 90%
- Activity (Mus musculus [7]): Dose-dependent effect
- Ki (Adenosine receptor A2a): 9430 nM
- Ki (Adenosine receptor A1 [2]): 4.35 nM
- Ratio Ki (Homo sapiens): 2170
- Ratio Ki [3]: 333

Structure (SMILES): O[C@@H]1[C@H](O)[C@@H](CCl)O[C@H]1n1cnc2c(N[C@@H]3CCOC3)ncnc21
- Activity (Mus musculus [8]): inactive
- EC50 (Adenosine receptor A1 [4]): 140 nM
- EC50 (Adenosine receptor A2b): 12800 nM
- Activity (Mus musculus [9]): inactive
- Ki (Adenosine receptor A3 [1]): 1200 nM
- Efficacy [5]: > 90%
- Ki (Adenosine receptor A2a): 10400 nM
- Ki (Adenosine receptor A1 [2]): 1.89 nM
- Activity (Mus musculus [10]): Active
- Activity (Mus musculus [11]): Active
- Ratio Ki (Homo sapiens): 5500
- Ratio Ki [3]: 635
- Activity (Mus musculus [12]): Active

Structure (SMILES): Cc1cc(C)n(C[C@H]2O[C@@H](n3cnc4c(NC5CCCC5)ncnc43)[C@H](O)[C@@H]2O)n1
- EC50 (Adenosine receptor A2b): > 60000 nM
- Ki (Adenosine receptor A3 [1]): 5640 nM
- Ki (Adenosine receptor A2a): 14500 nM
- Ki (Adenosine receptor A1 [2]): 115 nM
- Ratio Ki (Homo sapiens): 126
- Ratio Ki [3]: 49

Structure (SMILES): Cc1cc(C)n(C[C@H]2O[C@@H](n3cnc4c(N[C@@H]5CCOC5)ncnc43)[C@H](O)[C@@H]2O)n1
- EC50 (Adenosine receptor A2b): > 60000 nM
- Ki (Adenosine receptor A3 [1]): 5280 nM
- Ki (Adenosine receptor A2a): 28600 nM
- Ki (Adenosine receptor A1 [2]): 491 nM
- Ratio Ki (Homo sapiens): 58
- Ratio Ki [3]: 11

Structure (SMILES): Cc1cc(C)n(C[C@H]2O[C@@H](n3cnc4c(Nc5ccc(Cl)cc5F)nc(Cl)nc43)[C@H](O)[C@@H]2O)n1
- EC50 (Adenosine receptor A1 [4]): 5570 nM
- EC50 (Adenosine receptor A2b): > 60000 nM
- Ki (Adenosine receptor A3 [1]): 139 nM
- Efficacy [5]: > 90%
- Ki (Adenosine receptor A2a): > 100000 nM
- Ki (Adenosine receptor A1 [2]): 139 nM
- IC50 (Adenosine receptor A3 [6]): 701 nM
- Ratio Ki (Homo sapiens): > 719
- Ratio Ki [3]: 1

Structure (SMILES): Cc1cc(C)n(C[C@H]2O[C@@H](n3cnc4c(Nc5ccc(Cl)cc5F)ncnc43)[C@H](O)[C@@H]2O)n1
- EC50 (Adenosine receptor A2b): > 60000 nM
- Ki (Adenosine receptor A3 [1]): 2730 nM
- Ki (Adenosine receptor A2a): 6830 nM
- Ki (Adenosine receptor A1 [2]): 158 nM
- Ratio Ki (Homo sapiens): 43
- Ratio Ki [3]: 17

Structure (SMILES): Cc1cc(C)n(C[C@H]2O[C@@H](n3cnc4c(NC5CC6CCC5C6)ncnc43)[C@H](O)[C@@H]2O)n1 (mixture of isomers)
- EC50 (Adenosine receptor A2b): > 30000 nM
- Ki (Adenosine receptor A3 [1]): 5450 nM
- Ki (Adenosine receptor A2a): 19600 nM
- Ki (Adenosine receptor A1 [2]): 25.6 nM
- Ratio Ki (Homo sapiens): 765
- Ratio Ki [3]: 213

Structure (SMILES): O[C@@H]1[C@H](O)[C@@H](CCl)O[C@H]1n1cnc2c(N[C@@H]3CCOC3)nc(Cl)nc21
- EC50 (Adenosine receptor A1 [4]): 54.2 nM
- EC50 (Adenosine receptor A2b): 20000 nM
- Ki (Adenosine receptor A3 [1]): 1100 nM
- Activity (Mus musculus [13]): inactive
- Efficacy [5]: > 90%
- Activity (Mus musculus [7]): Dose-dependent effect
- Ki (Adenosine receptor A2a): 8680 nM
- Ki (Adenosine receptor A1 [2]): 3.5 nM
- Ratio Ki (Homo sapiens): 2480
- Ratio Ki [3]: 314
